In publication PMC11167341 (RSC Advances, 2024):

Columns and labels:
Type in all cases: cell-based
HCT116 = assay: Antiproliferative SRB assay, HCT116; settings: Homo sapiens, HCT-116, 72 h, read-out: HCT116 IC50 (μM) ± SD
Summary of the method: (§1)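 Cells from ATCC, grown in RPMI-1640 with 10% heat-inactivated FBS and penicillin–streptomycin at 37 °C, 5% CO2. They were trypsinized and seeded 24 h before treatment. Test compound was given at 0.01, 0.1, 1, 10 and 100 μg mL−1 for 72 h beside untreated controls. Cells were fixed in 10% TCA (1 h, 4 °C), stained with 0.4% SRB (10 min, dark), rinsed in 1% acetic acid, dissolved in Tris–HCl, and read at 540 nm.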

HepG2 = assay: Antiproliferative SRB assay, HepG2; settings: Homo sapiens, HepG2, 72 h, read-out: HepG2 IC50 (μM) ± SD
Summary of the method: as §1

EA.hy926 = assay: SRB assay on normal cells EA.hy926; settings: Homo sapiens, EA.hy 926, 72 h, read-out: EA.hy926 IC50 (μM) ± SD
Summary of the method: as §1

MCF-7 = assay: Antiproliferative SRB assay, MCF-7; settings: Homo sapiens, MCF7, 72 h, read-out: MCF-7 IC50 (μM) ± SD
Summary of the method: as §1

| IC50 (HCT116) | IC50 (HepG2) | IC50 (MCF-7) | SMILES | IC50 (EA.hy926) |
| --- | --- | --- | --- | --- |
| 82.5 µM | 36.5 µM | 72.9 µM | O=C(NNc1nc(-c2ccccc2)cs1)c1cc2ccccc2oc1=O [6a, 2-Oxo-N′-(4-phenylthiazol-2-yl)-2H-chromene-3-carbohydrazide] | 31.9 µM |
| 1.9 µM | 1.6 µM | 2.1 µM | COc1cccc2c1C(=O)c1c(O)c3c(c(O)c1C2=O)C[C@@](O)(C(=O)CO)C[C@@H]3O[C@H]1C[C@H](N)[C@H](O)[C@H](C)O1 [Doxorubicin, reference compound] | 1.7 µM |
| 6.5 µM | 9.9 µM | 10.3 µM | N#CCC(=O)NNc1nc(-c2ccccc2)cs1 [compound 7, 2-cyano-N′-(4-phenylthiazol-2-yl)acetohydrazide] | 11.6 µM |
